One series addresses Histone deacetylase. The experiment in a line: Inhibition of HDAC in human HeLa cells nuclear extract using Fluor de lys as substrate after 15 mins by fluorometric analysis. The series is classed as cell-based.
The nature of series [1]: Metabolic stability in mouse liver microsomes assessed as compound remaining at 1 uM preincubated for 10 mins measured after 30 mins by LC-MS/MS analysis. The series is classed as ADME. The settings on record: for remaining at 0.5 h, 1 µM: liver microsomes, read-out: Stability. A digest of the protocol: (§1)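 Compound at 1 µM pre-incubated 10 min at 37 °C in potassium phosphate buffer pH 7.4 with 0.5 mg/mL mouse or human hepatic microsomes. Parent quantified by LC-MS/MS (ESI+, MRM, verapamil internal standard). % remaining = peak area at 30 min / area at 0 min × 100; n≥2, mean.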
For orientation: Microsomes from liver hold many membrane-bound enzymes, among them those of drug oxidation.

The subject of the next series is A549. Nature of the series: Antiproliferative activity against human A549 cells assessed as cell viability after 72 hrs by CellTitre-Glo luminescent assay. The series is classed as functional, cell-based.
In a further series the test system is K562. The experiment in a line: Antiproliferative activity against human K562 cells assessed as cell viability after 72 hrs by CellTitre-Glo luminescent assay. Type of series: functional, cell-based.
The next series concerns Liver microsome. The experiment in a line: (§2) Metabolic stability in human liver microsomes assessed as compound remaining at 1 uM preincubated for 10 mins measured after 30 mins by LC-MS/MS analysis. The series is classed as ADME. The settings on record: microsomes, 0.5 h, 1 µM. The procedure, abridged:
as §1

Series [2] can be described thus: Antiproliferative activity against human HCT116 cells assessed as cell viability after 72 hrs by CellTitre-Glo luminescent assay. The series is classed as functional, cell-based, HCT-116.
The target of another series is CYP2C19 (Homo sapiens, UniProt P33261). Nature of the series: Inhibition of human CYP2C19 using 3-cyano-7-ethoxycoumarin as substrate at 10 uM after 30 mins by fluorimetric analysis. The series is classed as ADME. The settings on record: probe 3-cyano-7-ethoxycoumarin. The procedure, abridged: (§3)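 Test compounds at 10 µM in potassium phosphate buffer pH 7.4 with NADPH regenerating system (final 1.3 mM NADP⁺, 3.3 mM glucose 6-phosphate, 0.4 U/ml G6PDH); reaction started at 37 °C by adding Supersomes isoenzyme plus substrate. Enzyme and substrate amounts: CYP1A2 0.5 pmol, 5 µM CEC; CYP2C19 0.5 pmol, 25 µM CEC; CYP3A4 1 pmol, 50 µM BFC; CYP2D6 1.5 pmol, 1.5 µM AMMC. Stopped with acetonitrile/Tris base; fluorescence read; % inhibition versus enzyme without inhibitor; n≥2, mean.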
Chain of CYP2C19 (P33261 whole entry): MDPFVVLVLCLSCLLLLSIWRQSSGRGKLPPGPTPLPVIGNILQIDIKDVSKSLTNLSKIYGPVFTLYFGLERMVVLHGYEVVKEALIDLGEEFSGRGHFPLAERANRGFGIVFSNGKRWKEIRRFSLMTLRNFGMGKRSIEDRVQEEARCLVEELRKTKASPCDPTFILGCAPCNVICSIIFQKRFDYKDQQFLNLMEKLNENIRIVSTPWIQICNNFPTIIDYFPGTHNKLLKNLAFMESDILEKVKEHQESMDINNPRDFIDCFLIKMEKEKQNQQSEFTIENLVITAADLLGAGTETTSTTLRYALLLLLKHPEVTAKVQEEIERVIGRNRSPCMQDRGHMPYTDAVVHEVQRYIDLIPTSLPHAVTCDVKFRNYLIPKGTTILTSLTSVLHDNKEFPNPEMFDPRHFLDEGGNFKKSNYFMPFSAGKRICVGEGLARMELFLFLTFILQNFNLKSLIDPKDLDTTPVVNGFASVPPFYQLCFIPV

A further series has as its target CYP2D6 (Homo sapiens, UniProt P10635). The experiment in a line: Inhibition of human CYP2D6 using 3-[2-(N,N-diethyl-N-methylamino)ethyl]-7-methoxy-4-methylcoumarin as substrate at 10 uM after 30 mins by fluorimetric analysis. The series is classed as ADME. The procedure, abridged:
as §3

For a further series, the target named is T1, CYP1A2 (Homo sapiens, UniProt P05177).
T1 sequence (P05177 whole entry): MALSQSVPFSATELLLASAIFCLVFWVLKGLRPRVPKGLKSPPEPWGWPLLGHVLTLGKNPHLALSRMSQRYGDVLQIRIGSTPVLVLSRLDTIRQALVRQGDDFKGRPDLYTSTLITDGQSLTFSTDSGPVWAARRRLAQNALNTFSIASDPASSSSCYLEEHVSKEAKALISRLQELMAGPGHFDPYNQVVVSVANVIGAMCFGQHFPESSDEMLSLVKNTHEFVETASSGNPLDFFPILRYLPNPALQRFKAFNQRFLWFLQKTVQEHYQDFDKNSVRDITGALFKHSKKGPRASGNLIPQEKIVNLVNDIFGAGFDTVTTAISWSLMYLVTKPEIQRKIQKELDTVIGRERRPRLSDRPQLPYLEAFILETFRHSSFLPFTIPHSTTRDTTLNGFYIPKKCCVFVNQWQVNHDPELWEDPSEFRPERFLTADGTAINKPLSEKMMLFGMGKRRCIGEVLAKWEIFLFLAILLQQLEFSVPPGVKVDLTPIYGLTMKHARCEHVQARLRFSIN
The experiment in a line: Inhibition of human CYP1A2 using 3-cyano-7-ethoxycoumarin as substrate at 10 uM after 15 mins by fluorimetric analysis. The series is classed as ADME. The settings on record: probe 3-cyano-7-ethoxycoumarin. A digest of the protocol:
as §3

For series [3], the target named is T2, Histone deacetylase 2 (Homo sapiens, UniProt Q92769). The experiment in a line: Inhibition of HDAC2 (unknown origin).
T2 sequence (Q92769 whole entry): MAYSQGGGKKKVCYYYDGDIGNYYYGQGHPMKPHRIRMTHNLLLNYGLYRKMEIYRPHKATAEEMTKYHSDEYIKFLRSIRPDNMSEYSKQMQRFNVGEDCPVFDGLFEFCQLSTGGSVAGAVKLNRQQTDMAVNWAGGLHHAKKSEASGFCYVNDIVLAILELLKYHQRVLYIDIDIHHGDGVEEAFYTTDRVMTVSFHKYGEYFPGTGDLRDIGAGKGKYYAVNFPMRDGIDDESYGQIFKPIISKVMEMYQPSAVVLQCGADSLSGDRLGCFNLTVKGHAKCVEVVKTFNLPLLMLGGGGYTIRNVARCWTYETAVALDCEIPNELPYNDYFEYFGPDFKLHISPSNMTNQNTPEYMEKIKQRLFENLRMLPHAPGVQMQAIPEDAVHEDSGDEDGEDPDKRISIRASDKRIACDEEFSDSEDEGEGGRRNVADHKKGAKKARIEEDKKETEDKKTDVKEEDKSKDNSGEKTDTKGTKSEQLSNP
The target of series [4] is T3, Protein deacetylase HDAC6 (Homo sapiens, UniProt Q9UBN7).
T3 sequence (Q9UBN7 whole entry): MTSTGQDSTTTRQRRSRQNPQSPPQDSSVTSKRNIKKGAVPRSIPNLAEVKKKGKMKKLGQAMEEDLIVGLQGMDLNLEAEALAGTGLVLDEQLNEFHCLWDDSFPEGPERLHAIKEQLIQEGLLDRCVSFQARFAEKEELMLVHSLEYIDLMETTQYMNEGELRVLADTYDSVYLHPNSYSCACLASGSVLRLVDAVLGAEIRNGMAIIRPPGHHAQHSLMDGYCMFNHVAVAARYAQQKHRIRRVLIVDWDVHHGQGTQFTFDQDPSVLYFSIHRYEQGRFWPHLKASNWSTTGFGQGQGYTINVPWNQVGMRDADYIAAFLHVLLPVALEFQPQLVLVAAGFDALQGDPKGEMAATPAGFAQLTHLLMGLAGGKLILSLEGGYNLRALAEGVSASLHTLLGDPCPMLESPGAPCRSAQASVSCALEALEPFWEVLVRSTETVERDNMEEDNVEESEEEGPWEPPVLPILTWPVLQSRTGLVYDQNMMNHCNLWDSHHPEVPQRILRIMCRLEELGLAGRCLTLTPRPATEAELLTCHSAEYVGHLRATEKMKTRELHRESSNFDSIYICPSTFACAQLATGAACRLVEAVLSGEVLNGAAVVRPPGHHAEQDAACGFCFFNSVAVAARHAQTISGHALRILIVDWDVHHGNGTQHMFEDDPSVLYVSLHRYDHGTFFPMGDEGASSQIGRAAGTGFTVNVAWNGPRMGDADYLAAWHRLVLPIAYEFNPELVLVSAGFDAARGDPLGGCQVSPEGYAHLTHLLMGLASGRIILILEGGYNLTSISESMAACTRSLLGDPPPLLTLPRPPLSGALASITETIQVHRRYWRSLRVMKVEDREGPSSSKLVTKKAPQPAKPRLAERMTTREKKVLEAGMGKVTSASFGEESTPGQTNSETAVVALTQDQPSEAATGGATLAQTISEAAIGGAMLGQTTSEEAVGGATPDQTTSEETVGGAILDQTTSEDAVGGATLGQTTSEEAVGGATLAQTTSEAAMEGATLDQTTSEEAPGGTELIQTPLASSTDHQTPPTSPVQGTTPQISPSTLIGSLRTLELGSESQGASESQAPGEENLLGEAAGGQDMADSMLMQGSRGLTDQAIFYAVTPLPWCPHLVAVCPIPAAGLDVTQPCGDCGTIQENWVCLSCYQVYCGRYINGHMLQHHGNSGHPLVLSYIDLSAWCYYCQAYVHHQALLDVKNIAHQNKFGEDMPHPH
The experiment in a line: Inhibition of HDAC6 (unknown origin).

A further series addresses CYP3A4 (Homo sapiens, UniProt P08684). The experiment in a line: Inhibition of human CYP3A4 using 7-benzyloxy-4-(trifluoromethyl)-coumarin as substrate at 10 uM after 30 mins by fluorimetric analysis. Type of series: ADME. To be noted: probe 7-benzyloxy-4-(trifluoromethyl)-coumarin. A digest of the protocol:
as §3

The target of series [5] is T4, Histone deacetylase 3 (Homo sapiens, UniProt O15379). The experiment in a line: Inhibition of HDAC3 (unknown origin).
T4 sequence (O15379 whole entry): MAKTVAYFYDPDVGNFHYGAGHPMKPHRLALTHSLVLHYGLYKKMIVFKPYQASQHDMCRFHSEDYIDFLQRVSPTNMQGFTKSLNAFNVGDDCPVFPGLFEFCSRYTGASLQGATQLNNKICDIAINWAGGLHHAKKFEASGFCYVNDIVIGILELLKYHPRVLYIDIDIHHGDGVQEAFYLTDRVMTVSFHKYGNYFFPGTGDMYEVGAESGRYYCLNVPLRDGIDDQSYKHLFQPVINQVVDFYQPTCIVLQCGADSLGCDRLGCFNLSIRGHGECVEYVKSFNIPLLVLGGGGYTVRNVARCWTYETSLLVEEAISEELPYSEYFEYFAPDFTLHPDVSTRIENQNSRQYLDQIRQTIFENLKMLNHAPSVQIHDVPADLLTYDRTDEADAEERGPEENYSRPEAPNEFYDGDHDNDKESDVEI
Series [6] in a line: Solubility of the compound at pH 4.5. Type of series: physicochemical. The settings on record: buffer.
Series [7] can be described thus: as §2. The series is classed as ADME. The settings on record: liver microsomes, read-out: Stability. The procedure, abridged:
as §1

The target in series [8] is T3, Protein deacetylase HDAC6. The experiment in a line: Inhibition of recombinant human HDAC6 after 15 mins by fluorescence assay. A digest of the protocol: (§4)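 Recombinant human HDAC2, 3 or 6 (20, 6 and […] respectively) diluted in assay buffer with inhibitor and 25 µM fluorogenic acetyl-lysine substrate; 15 min at room temperature, then developer 10 min; fluorescence read. Concentration–inhibition data fitted by non-linear regression to give IC50; replicates n≥2, mean shown.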

In series [9] the target is T2, Histone deacetylase 2. Nature of the series: Inhibition of recombinant human HDAC2 after 15 mins by fluorescence assay. A digest of the protocol: as §4
In series [10] the target is T4, Histone deacetylase 3. The experiment in a line: Inhibition of recombinant human HDAC3 after 15 mins by fluorescence assay. A digest of the protocol:
as §4

Each structure is given as a SMILES string.

In general, IC50 refers to the concentration that inhibits the measured activity by half. Broadly, the inhibition is the percentage by which the read-out fell short of the control. Lower therefore signals a response near the control. A word on the solubility: it is the dissolved amount per volume that the medium holds. The low end stands for a poorly soluble substance, the high end for a readily soluble substance.

Chain of CYP2D6 (P10635 whole entry): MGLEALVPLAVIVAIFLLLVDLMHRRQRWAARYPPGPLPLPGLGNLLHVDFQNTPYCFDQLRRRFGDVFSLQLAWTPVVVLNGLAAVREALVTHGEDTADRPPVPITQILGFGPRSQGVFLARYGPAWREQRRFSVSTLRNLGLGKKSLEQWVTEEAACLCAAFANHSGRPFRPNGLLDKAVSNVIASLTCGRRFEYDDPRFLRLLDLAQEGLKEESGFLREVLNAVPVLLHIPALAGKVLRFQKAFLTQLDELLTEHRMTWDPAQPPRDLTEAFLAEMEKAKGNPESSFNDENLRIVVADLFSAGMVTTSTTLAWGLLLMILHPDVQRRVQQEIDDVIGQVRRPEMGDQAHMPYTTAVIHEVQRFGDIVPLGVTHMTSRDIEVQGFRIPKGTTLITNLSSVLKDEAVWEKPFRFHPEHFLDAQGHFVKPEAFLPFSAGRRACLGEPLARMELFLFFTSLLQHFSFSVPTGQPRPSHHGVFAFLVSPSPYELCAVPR
Chain of CYP3A4 (P08684 whole entry): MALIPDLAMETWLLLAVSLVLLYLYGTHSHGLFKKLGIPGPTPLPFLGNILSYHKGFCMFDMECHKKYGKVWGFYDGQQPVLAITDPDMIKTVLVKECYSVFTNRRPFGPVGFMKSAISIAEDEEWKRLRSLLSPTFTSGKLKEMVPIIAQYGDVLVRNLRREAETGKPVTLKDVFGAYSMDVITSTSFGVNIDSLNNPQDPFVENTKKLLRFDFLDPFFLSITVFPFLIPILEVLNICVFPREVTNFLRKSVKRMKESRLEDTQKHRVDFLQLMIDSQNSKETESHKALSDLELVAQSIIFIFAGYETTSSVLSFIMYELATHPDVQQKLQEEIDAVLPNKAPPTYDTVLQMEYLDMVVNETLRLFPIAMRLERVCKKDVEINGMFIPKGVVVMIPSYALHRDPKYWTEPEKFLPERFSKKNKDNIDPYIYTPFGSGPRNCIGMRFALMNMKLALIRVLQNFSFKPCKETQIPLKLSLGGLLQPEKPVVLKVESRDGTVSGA

Consider `O=C(/C=C/c1ccc2c(c1)C(=O)CC1(CCN(Cc3ccccc3)C1)O2)NO` (single isomer, unassigned; (-)), for which the IC50 was 0.026 µM against Histone deacetylase, 0.332 µM in the series on A549 (a549), 0.119 µM in the series on K562 (k562) and 0.066 µM in [2] (hct-116). In addition, the Stability in series [1] (microsomes, 0.5 h, 1 µM) came out at 19%; in the series with Liver microsome it was 23%.
Consider `O=C(/C=C/c1ccc2c(c1)C(=O)CC1(CCN(Cc3ccccc3)C1)O2)NO` (racemic), for which the IC50 at Histone deacetylase amounted to 0.052 µM; against Histone deacetylase 2 [3] it was 0.082 µM; in [4], 0.123 µM; against Histone deacetylase 3 [5] it was 0.028 µM; in the series with A549 (Homo sapiens, A549, 72 h), 0.389 µM; in the series on K562 (k562) it was 0.271 µM. Also, the IC50 in series [2] (Homo sapiens, HCT-116, 72 h) was determined as 0.072 µM. The inhibition at 0.5 h, 10 µM against CYP2C19 came out at 39%; on CYP2D6, 70%; against CYP3A4, 69%. The inhibition at 0.25 h, 10 µM against CYP1A2 was determined as 5%. The remaining at 0.5 h, 1 µM in series [1] is 27%. Further, in [6], the solubility is over 500 µM. Besides, in the series with Liver microsome, the Stability came out at 24%.
As to `O=C(/C=C/c1ccc2c(c1)C(=O)CC1(CCCN(Cc3ccccc3)CC1)O2)NO` (racemic), the IC50 was determined as 0.073 µM against Histone deacetylase; 0.072 µM at Histone deacetylase 2 [3]; 0.151 µM in series [4]; 0.03 µM against Histone deacetylase 3 [5]; 0.371 µM in the series with A549 (Homo sapiens, A549, 72 h); 0.162 µM in the series on K562 (Homo sapiens, K562, 72 h). The IC50 in [2] (Homo sapiens, HCT-116, 72 h) was 0.047 µM. Further, the remaining at 0.5 h, 1 µM in [1] amounted to 25%; in [7] it was 19%.
For `O=C(/C=C/c1ccc2c(c1)C(=O)CC1(CCN(CCc3ccccc3)CC1)O2)NO`, the values for the inhibition at 0.5 h, 10 µM on CYP2C19, against CYP2D6 and against CYP3A4 were 42%, 41% and 40%, respectively. Besides, the IC50 is 0.138 µM in series [8] and 0.199 µM on Histone deacetylase 2 [9]. This compound yielded an inhibition at 0.25 h, 10 µM against CYP1A2 of 13%. In addition, the values for the remaining at 0.5 h, 1 µM in [1] and in series [7] were 57% and 66%, respectively.
As to `O=C(/C=C/c1ccc2c(c1)C(=O)CC1(CCN(Cc3ccccc3)C1)O2)NO` (stereo in doubt; 32j), the half-inhibitory concentration (IC50) against Histone deacetylase is 0.037 µM; in the series with A549 (a549), 0.303 µM; with K562 (k562), 0.13 µM; in series [2] (hct-116), 0.071 µM. The Stability in the series with Liver microsome is on record as 11%.
Regarding `O=C(/C=C/c1ccc2c(c1)C(=O)CC1(CCN(Cc3ccc(F)cc3)CC1)O2)NO`, the values for the inhibition at 0.5 h, 10 µM on CYP2C19, at CYP2D6 and against CYP3A4 were 61%, 43% and 34%, respectively. The inhibition at 0.25 h, 10 µM at CYP1A2 amounted to 5%. The remaining at 0.5 h, 1 µM in series [1] is 47%; in series [7], 63%. Further, the IC50 turned out to be 0.32 µM at Histone deacetylase 2 [9] and 0.092 µM at Histone deacetylase 3 [10].
